Measurements from ChEMBL document CHEMBL1149171, “Development of orally bioavailable bicyclic pyrazolones as inhibitors of tumor necrosis factor-alpha production” (J Med Chem, 2004).
≈ marks a conversion by molar mass, not a printed value.

What was measured:
[1] = molecular target: Mitogen-activated protein kinase 3 (Homo sapiens) (UniProt P27361); experiment: Inhibition of Mitogen-activated protein kinase 3 kinase at 1 uM; parameters: scale not given: the % may be the effect or the level left
Method in brief: (§1)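 Kinase selectivity panel. Each kinase tested with compound at 1 µM and ATP at its K_m, in triplicate. Activity is given as a percentage of control incubations; SD typically 10%.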

[2] = molecular target: Mitogen-activated protein kinase 9 (Homo sapiens) (UniProt P45984); experiment: Inhibition of c-Jun N-terminal kinase 2-alpha 2 at 1 uM; parameters: scale not given: the % may be the effect or the level left; method in brief: as §1
[3] = molecular target: Dual specificity mitogen-activated protein kinase kinase 1 (MEK1, MAP2K1) (Homo sapiens) (UniProt Q02750); experiment: Inhibition of Dual specificity mitogen activated protein kinase kinase 1 at 1 uM; parameters: scale not given: the % may be the effect or the level left
[4] = molecular target: Tyrosine-protein kinase Lck (Homo sapiens) (UniProt P06239); experiment: Inhibition of p56 Lck tyrosine kinase at 1 uM; parameters: scale not given: the % may be the effect or the level left; method in brief: as §1
[5] = molecular target: Mitogen-activated protein kinase 1 (Homo sapiens) (UniProt P28482); experiment: Inhibition of ERK2/MAPK2 kinase at 1 uM; parameters: scale not given: the % may be the effect or the level left; method in brief: as §1
[6] = molecular target: MAP kinase-activated protein kinase 2 (Homo sapiens) (UniProt P49137); experiment: Inhibition of MAPKAP-K2 kinase at 1 uM; parameters: scale not given: the % may be the effect or the level left; method in brief: as §1
[7] = Oral bioavailability in rat; assay type: ADME, organism-based; settings: in vivo
[8] = molecular target: Cyclin-dependent kinase 1/cyclin B (Homo sapiens) (UniProt P06493+P14635+Q8WWL7+O95067); experiment: Inhibition of Cyclin-dependent kinase 1-cyclin B at 1 uM; assay type: protein-complex assay; parameters: scale not given: the % may be the effect or the level left; method in brief: as §1
[9] = Solubility was determined; assay type: ADME, Rattus norvegicus
Method in brief: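 Shake-flask method in 50 mM phosphate buffer, pH 7.4, ionic strength 0.15 M, with 24 h equilibration. Supernatant was centrifuged and filtered, diluted with acetonitrile, and quantified by UV-vis against calibration standards in 1:1 acetonitrile/buffer.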

[10] = Inhibition of MAPK1/IKKB kinase at 1 uM; parameters: scale not given: the % may be the effect or the level left
Method in brief: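 Kinase panel, tested at 1 µM compound with ATP at its K_m, in triplicate. Activity is expressed as a percentage of that in control incubations.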

[11] = molecular target: Glycogen synthase kinase-3 beta (Homo sapiens) (UniProt P49841); experiment: Inhibition of Glycogen synthase kinase-3 beta at 1 uM; parameters: scale not given: the % may be the effect or the level left; method in brief: as §1
[12] = molecular target: T1, Dual specificity mitogen-activated protein kinase kinase 4 (Homo sapiens) (UniProt P45985); experiment: Inhibition of MKK4/SKK1 kinase at 1 uM; parameters: scale not given: the % may be the effect or the level left; method in brief: as §1
T1 sequence (whole entry): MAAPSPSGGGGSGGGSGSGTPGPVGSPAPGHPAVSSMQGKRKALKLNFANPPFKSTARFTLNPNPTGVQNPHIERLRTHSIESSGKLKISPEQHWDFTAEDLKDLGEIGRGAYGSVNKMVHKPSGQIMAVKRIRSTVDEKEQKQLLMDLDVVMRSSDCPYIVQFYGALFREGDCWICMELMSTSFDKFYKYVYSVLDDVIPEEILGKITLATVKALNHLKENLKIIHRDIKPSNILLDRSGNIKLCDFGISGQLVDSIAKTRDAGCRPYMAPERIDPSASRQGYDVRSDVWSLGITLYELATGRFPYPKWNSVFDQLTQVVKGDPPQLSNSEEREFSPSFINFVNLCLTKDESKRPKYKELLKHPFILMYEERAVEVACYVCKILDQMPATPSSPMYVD

[13] = molecular target: RAC-alpha serine/threonine-protein kinase (Homo sapiens) (UniProt P31749); experiment: Inhibition of Protein kinase B alpha (Akt) at 1 uM; parameters: scale not given: the % may be the effect or the level left; method in brief: as §1
[14] = Metabolism was measured as percent loss at 4 hr in rat hepatocytes; assay type: ADME, Hepatocyte; settings: read-out: Metabolism
Method in brief: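 Plated Sprague-Dawley rat hepatocytes on matrigel at 37 °C, 0.25 µM compound, in triplicate. Samples taken at 0, 2 and 4 h and pooled across compounds after incubation, with internal standard added. Analysis by reverse-phase HPLC/MS/MS. Analyte/internal-standard area ratio at 4 h divided by the 0 h ratio gives percent loss.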

[15] = molecular target: Mitogen-activated protein kinase 8 (Homo sapiens) (UniProt P45983); experiment: Inhibition of c-Jun N-terminal kinase 1-alpha 1 at 1 uM; parameters: scale not given: the % may be the effect or the level left; method in brief: as §1
[16] = molecular target: RAF proto-oncogene serine/threonine-protein kinase (Homo sapiens) (UniProt P04049); experiment: Inhibition of RAF proto-oncogene serine/threonine-protein kinase at 1 uM; parameters: scale not given: the % may be the effect or the level left; method in brief: as §1
[17] = molecular target: Mitogen-activated protein kinase 10 (Homo sapiens) (UniProt P53779); experiment: Inhibition of c-Jun N-terminal kinase 3 at 1 uM; parameters: scale not given: the % may be the effect or the level left; method in brief: as §1
MAP kinase p38 = MAP kinase p38 (Homo sapiens, UniProt O15264+Q15759+Q16539+P53778); experiment: Inhibition of human Mitogen-activated protein kinase p38; assay type: protein assay
[18] = molecular target: Cyclin-dependent kinase 2/cyclin A (Homo sapiens) (UniProt P24941+P20248+P78396); experiment: Inhibition of Cyclin-dependent kinase 2-cyclin A at 1 uM; assay type: protein-complex assay; parameters: scale not given: the % may be the effect or the level left; method in brief: as §1
[19] = molecular target: Mitogen-activated protein kinase 3 (Homo sapiens) (UniProt P27361); experiment: Inhibition of Mitogen-activated protein kinase 3 at 1 uM; parameters: scale not given: the % may be the effect or the level left; method in brief: as §1

Sequence of Glycogen synthase kinase-3 beta (Homo sapiens) (P49841 whole entry, looked up): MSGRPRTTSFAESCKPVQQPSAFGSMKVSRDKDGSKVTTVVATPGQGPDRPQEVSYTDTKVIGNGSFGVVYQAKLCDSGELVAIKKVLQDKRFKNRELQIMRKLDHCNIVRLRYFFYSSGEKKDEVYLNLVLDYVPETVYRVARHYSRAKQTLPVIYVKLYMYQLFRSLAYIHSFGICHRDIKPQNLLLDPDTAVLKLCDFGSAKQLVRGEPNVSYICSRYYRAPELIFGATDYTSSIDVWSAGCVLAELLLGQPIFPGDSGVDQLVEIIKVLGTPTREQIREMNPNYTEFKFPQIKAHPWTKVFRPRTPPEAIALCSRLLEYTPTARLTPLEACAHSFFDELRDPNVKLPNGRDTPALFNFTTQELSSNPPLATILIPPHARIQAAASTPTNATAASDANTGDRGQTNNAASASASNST
Sequence of Dual specificity mitogen-activated protein kinase kinase 1 (MEK1, MAP2K1) (Homo sapiens) (Q02750 whole entry, looked up): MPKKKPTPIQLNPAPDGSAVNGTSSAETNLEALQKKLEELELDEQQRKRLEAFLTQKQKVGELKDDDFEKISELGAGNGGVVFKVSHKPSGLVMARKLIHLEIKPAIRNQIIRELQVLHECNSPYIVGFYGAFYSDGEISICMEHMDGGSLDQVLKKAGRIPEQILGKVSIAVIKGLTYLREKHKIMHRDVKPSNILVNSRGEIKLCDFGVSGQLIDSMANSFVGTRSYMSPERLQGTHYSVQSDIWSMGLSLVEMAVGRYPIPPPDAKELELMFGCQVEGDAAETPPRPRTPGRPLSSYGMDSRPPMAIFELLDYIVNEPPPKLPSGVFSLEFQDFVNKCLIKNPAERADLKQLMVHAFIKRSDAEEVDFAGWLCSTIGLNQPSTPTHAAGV
Sequence of Mitogen-activated protein kinase 3 (Homo sapiens) (P27361 whole entry): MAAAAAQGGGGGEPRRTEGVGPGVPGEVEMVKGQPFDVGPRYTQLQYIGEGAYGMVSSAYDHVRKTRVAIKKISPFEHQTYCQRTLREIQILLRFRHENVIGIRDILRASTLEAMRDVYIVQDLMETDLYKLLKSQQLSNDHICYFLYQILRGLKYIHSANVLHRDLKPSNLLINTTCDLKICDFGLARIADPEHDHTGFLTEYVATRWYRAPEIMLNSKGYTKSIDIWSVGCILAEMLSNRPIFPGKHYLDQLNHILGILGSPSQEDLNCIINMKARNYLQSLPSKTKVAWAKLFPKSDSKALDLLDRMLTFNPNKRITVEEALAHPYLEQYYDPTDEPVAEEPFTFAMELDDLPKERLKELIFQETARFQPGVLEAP
Sequence of RAC-alpha serine/threonine-protein kinase (Homo sapiens) (P31749 whole entry): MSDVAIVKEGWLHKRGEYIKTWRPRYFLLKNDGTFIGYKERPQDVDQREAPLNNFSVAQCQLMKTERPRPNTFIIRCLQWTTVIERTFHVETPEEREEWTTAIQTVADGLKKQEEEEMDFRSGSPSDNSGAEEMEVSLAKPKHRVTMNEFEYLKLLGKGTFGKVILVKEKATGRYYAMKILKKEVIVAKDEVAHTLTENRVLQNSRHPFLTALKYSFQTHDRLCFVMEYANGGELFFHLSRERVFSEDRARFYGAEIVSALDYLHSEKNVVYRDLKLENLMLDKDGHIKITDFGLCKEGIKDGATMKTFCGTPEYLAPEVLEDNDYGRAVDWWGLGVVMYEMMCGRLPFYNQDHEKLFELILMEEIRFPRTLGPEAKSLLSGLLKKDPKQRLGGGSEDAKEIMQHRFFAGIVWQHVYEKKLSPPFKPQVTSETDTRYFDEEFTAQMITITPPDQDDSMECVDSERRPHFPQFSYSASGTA
Sequence of Mitogen-activated protein kinase 8 (Homo sapiens) (P45983 whole entry): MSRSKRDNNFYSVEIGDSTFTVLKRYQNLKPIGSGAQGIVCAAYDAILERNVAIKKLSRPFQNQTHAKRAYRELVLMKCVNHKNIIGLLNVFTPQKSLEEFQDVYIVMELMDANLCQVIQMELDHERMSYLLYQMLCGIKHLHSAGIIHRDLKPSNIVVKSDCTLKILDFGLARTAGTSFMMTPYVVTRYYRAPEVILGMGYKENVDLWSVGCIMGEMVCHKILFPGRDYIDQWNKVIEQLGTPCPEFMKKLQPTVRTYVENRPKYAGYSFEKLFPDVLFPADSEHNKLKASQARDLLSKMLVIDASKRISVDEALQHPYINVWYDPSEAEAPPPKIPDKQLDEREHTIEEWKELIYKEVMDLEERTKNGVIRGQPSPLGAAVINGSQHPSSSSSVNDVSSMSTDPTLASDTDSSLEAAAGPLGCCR
Sequence of Mitogen-activated protein kinase 10 (Homo sapiens) (P53779 whole entry): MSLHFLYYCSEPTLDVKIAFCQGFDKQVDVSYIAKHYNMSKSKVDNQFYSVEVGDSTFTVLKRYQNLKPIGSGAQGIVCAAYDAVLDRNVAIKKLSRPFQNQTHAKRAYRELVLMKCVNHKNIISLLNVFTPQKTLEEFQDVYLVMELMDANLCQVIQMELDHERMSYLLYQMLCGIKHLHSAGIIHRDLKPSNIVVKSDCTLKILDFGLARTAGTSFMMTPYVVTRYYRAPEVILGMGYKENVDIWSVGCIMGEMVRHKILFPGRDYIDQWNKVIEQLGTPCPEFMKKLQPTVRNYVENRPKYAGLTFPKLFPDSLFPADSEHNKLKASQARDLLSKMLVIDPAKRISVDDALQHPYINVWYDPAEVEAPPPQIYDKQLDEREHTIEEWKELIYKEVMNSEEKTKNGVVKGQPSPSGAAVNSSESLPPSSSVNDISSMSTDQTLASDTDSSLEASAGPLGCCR
Sequence of RAF proto-oncogene serine/threonine-protein kinase (Homo sapiens) (P04049 whole entry): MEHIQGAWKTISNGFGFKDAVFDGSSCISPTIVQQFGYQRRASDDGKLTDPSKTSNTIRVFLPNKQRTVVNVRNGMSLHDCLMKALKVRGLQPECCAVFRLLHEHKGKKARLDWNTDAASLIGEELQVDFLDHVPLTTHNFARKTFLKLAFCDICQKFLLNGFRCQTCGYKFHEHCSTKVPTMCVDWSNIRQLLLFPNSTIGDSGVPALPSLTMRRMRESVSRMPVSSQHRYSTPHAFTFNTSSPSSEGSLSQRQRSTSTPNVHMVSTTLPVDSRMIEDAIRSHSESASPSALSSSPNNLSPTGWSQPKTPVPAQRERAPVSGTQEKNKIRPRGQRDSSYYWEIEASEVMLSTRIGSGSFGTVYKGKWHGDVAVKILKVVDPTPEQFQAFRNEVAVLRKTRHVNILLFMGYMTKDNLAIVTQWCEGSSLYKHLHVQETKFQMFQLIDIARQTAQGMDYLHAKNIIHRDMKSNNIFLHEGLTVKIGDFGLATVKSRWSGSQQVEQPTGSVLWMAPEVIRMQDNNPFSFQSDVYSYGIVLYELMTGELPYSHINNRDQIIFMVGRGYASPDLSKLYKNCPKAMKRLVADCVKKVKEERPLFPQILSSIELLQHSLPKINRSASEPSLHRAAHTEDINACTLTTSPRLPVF
Sequence of Mitogen-activated protein kinase 9 (Homo sapiens) (P45984 whole entry, looked up): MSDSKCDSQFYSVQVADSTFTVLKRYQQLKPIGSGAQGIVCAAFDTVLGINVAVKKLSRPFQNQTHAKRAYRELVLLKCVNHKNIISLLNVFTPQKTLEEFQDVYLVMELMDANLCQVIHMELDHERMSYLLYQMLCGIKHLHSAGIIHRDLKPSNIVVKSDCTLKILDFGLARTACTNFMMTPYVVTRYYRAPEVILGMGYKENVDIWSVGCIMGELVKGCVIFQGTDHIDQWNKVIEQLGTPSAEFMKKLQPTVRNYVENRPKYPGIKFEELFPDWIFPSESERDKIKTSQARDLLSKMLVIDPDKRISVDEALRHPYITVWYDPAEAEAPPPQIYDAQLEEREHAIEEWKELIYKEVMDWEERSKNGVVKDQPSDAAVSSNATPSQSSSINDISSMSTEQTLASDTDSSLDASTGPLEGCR
Sequence of Mitogen-activated protein kinase 1 (Homo sapiens) (P28482 whole entry): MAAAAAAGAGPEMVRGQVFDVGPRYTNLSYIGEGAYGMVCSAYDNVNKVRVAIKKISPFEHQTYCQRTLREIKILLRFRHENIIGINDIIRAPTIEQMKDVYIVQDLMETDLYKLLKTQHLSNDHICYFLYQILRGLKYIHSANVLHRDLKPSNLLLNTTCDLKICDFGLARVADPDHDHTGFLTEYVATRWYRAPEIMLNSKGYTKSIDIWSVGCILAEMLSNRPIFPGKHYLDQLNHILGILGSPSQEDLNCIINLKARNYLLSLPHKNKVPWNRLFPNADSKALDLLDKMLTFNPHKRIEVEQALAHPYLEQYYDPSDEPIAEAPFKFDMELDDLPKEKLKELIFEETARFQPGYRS
Sequence of MAP kinase-activated protein kinase 2 (Homo sapiens) (P49137 whole entry, looked up): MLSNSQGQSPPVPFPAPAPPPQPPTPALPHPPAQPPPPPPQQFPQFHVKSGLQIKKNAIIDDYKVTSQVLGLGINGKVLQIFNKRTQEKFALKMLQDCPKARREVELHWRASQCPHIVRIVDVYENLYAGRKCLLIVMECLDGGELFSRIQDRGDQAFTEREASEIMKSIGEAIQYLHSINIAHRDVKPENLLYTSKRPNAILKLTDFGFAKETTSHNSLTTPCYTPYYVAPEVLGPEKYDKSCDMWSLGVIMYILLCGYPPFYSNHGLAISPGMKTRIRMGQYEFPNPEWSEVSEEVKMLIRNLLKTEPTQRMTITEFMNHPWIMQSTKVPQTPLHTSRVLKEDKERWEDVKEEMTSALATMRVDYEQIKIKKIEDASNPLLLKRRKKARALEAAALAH
Sequence of Tyrosine-protein kinase Lck (Homo sapiens) (P06239 2-509 limits assumed): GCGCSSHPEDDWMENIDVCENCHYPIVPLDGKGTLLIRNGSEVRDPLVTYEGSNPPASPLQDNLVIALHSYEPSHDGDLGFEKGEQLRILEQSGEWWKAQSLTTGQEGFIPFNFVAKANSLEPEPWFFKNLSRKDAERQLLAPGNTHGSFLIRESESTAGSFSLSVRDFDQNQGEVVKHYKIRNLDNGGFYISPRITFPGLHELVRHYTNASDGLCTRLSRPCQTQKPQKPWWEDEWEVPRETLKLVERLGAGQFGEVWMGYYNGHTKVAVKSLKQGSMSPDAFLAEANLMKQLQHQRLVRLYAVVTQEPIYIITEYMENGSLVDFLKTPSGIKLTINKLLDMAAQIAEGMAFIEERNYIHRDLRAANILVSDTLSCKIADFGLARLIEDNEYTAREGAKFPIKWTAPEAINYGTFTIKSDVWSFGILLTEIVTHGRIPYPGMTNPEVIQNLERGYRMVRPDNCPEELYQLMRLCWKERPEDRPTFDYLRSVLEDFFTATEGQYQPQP

| Structure (SMILES) | Activity [1] [%] | Activity [2] [%] | Activity [3] [%] | Activity [4] [%] | Activity [5] [%] | Activity [6] [%] | bioavailability [7] [%] | Activity [8] [%] | solubility [9] [µg/mL] | Activity [10] [%] | Activity [11] [%] | Activity [12] [%] | Activity [13] [%] | metabolised at 4 h [14] [%] | Activity [15] [%] | Activity [16] [%] | Activity [17] [%] | IC50 (MAP kinase p38) [nM] | Activity [18] [%] | Activity [19] [%] |
| --- | --- | --- | --- | --- | --- | --- | --- | --- | --- | --- | --- | --- | --- | --- | --- | --- | --- | --- | --- | --- |
| C[C@H](Nc1nccc(-c2c(-c3ccc(F)cc3)c(=O)n3n2CCC3)n1)c1ccccc1 |  | 8 | 99 | 161 | 80 | 91 | 29 | 95 | 200 (≈ 481 µM) |  | 101 | 166 | 98 | 50 | 52 | 61 | 4 | 8 | 117 | 82 |
| O=c1c(-c2ccc(F)cc2)c(-c2ccnc(NCc3ccccc3)n2)n2n1CCC2 |  |  |  |  |  |  | 18 |  | 100 (≈ 249 µM) |  |  |  |  | 46 |  |  |  |  |  |  |

Second part, the molecule after the results:

| Activity [1] [%] | Activity [2] [%] | Activity [3] [%] | Activity [4] [%] | Activity [5] [%] | Activity [6] [%] | bioavailability [7] [%] | Activity [8] [%] | solubility [9] [µg/mL] | Activity [10] [%] | Activity [11] [%] | Activity [12] [%] | Activity [13] [%] | metabolised at 4 h [14] [%] | Activity [15] [%] | Activity [16] [%] | Activity [17] [%] | IC50 (MAP kinase p38) [nM] | Activity [18] [%] | Activity [19] [%] | Structure (SMILES) |
| --- | --- | --- | --- | --- | --- | --- | --- | --- | --- | --- | --- | --- | --- | --- | --- | --- | --- | --- | --- | --- |
| 9 | 73 | 95 | 141 | 108 | 112 | 25 | 99 | 1850 (≈ 4650 µM) | 111 | 99 | 117 | 119 | 29 | 105 | 91 | 36 | 54 | 101 |  | C[C@H](Nc1nccc(-c2c(-c3ccc(F)cc3)c(=O)n3n2CCC3)n1)C(C)(C)O |
|  |  |  |  |  |  | 10 |  | 460 (≈ 1250 µM) |  |  |  |  | 60 |  |  |  |  |  |  | CC[C@H](C)Nc1nccc(-c2c(-c3ccc(F)cc3)c(=O)n3n2CCC3)n1 |
| 96 | 8 | 102 |  | 98 | 113 | 63 | 96 | 840 (≈ 2190 µM) |  | 72 | 90 | 89 | < 5 | 65 | 55 | 5 | 27 | 108 |  | COC[C@H](C)Nc1nccc(-c2c(-c3ccc(F)cc3)c(=O)n3n2CCC3)n1 |
